From PubChem
TAAR1 antag – human TAAR1 antagonism | Q96RJ0 | CHO RD-HGA16 TAAR1, Fluo-8 calcium fluorescence, antagonist | inhibition, % at 3 µM | 360,000 tested, 1.5% active;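 active = inhibition above a per-plate cutoff, the mean inhibition of test compounds on that plate plus 3 SD, cut at about 49% in these data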;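 note: 0% = DMSO plus EC80 beta-PEA response and 100% = DMSO alone without agonist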
Target sequence (Q96RJ0 whole entry, looked up): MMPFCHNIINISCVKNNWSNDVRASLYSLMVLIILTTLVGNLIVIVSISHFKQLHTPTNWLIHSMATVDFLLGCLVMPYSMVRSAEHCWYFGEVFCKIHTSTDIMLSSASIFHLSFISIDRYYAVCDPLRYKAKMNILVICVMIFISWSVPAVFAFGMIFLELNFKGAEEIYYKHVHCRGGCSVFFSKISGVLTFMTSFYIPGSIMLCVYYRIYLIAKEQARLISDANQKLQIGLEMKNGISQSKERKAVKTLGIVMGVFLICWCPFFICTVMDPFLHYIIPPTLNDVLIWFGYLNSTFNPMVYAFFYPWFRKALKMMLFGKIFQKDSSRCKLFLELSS
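System: CHO RD-HGA16 cells bearing hTAAR1. Reagent: EC80 β-phenethylamine stimulus. Schedule: seeding 17-24 h prior, 75-min 37 °C, 30-min RT dye loading. Signal: Fluo-8 intracellular calcium dye fluorescence, real-time kinetic reads. Read-out: % inhibition from peak post-agonist over basal fluorescence ratio. Benchmarks: vehicle wells and EC80 agonist wells. Replicates: n of 1.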
GalR3 antag – blocks the human galanin receptor 3; O60755; HEK293 GalR3-CNG cAMP membrane potential fluorescence; galR3 body fused to GalR1 C-terminus; inhibition, % at 3 µM; 360,000 tested, 0.44% active; AID 651719;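 active = inhibition above the screen-wide average plus 3 SD, cut at about 13% in these data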;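 note: forskolin and galanin both at EC90 stimulate the cells; cAMP rise reported by CNG channel membrane potential dye signal; 0% = forskolin plus galanin with DMSO and 100% = forskolin alone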
OX1R antag-1 – blocks the human orexin 1 receptor; O43613; CHO/OX1R cells, Fluo-8 calcium fluorescence, orexin A; inhibition, % at 5 µM; 330,000 tested, 0.43% active;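 active = inhibition above its plate's threshold, mean inhibition of all tested compounds on the plate plus 3 SD, cut at about 37% in these data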;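 note: 0% = orexin A challenge wells and 100% = SB-334867-A antagonist wells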
TAAR1 ag – agonists of human TAAR1; 360,000 tested, 0.99% active; activation, % at 3 µM; AID 624467; Q96RJ0; CHO RD-HGA16 TAAR1, Fluo-8 calcium fluorescence; vehicle wells 0%, saturating PEA agonist 100%;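 active = activation above the mean activation of all test compounds in the run plus 3 SD, cut at about 38% in these data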
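Assay system: CHO-derived RD-HGA16 cells with stable Gα16 and human TAAR1; timing: 17-24 h seeding, 75 min 37 °C dye, 30 min RT; read-out: % activation from peak over basal fluorescence ratio, DMSO-to-PEA scaled; measured by: kinetic Fluo-8 calcium fluorescence; benchmarks: low control DMSO, high control PEA (EC100); doses: 3 µM single concentration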
CHO parental Ca – counter-screen: ATP calcium response change in parental CHO cells; AID 463079; inhibition, % at 5.6 µM; parental CHO-K1, ATP-induced calcium, Fluo-8 fluorescence; 330,000 tested, 0.63% active;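 active = inhibition above that plate's mean sample inhibition plus 3 SD, cut at about 26% in these data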;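 note: 0% = ATP-challenged DMSO wells and 100% = DMSO wells without ATP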
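Material – parental CHO cells · Reagent – ATP stimulus · Compound – single nominal dose of 5.6 µM per compound · Detection – Fluo-8 fluorescence · Read-out basis – percent inhibition of calcium signal · Controls – ATP-challenged DMSO wells low, unchallenged DMSO wells high · Repeats – no replicates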
OX1R antag-2 – OX1R (human) antagonism. O43613. OX1R-expressing cells, FRET antagonist read-out. inhibition, % at 6.6 µM. 330,000 tested, 1.8% active. AID 485270; in the data active = inhibition mostly above about 38%, no sharp cut-off; inactive = mostly below about 40%;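 note: 0% = agonist challenge alone and 100% = reference antagonist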
GalR3 antag conf – GalR3 (human) antagonism, confirmation. 1,600 tested, 59% active. inhibition, % at 3 µM. shares compounds with GalR3 antag. AID 652245. HEK293 GalR3 CNG cAMP biosensor, membrane potential fluorescence; galR3 fused to GalR1 carboxy tail; challenged with forskolin and galanin at EC90;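 active = inhibition above the primary screen's cutoff, the mean inhibition of all screened compounds plus 3 SD, cut at about 13% in these data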;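 note: 0% = forskolin plus galanin and 100% = forskolin alone with DMSO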
HEK-CNG parental – acts as nonspecific agonist in parental HEK-CNG cells | AID 652268 | shares compounds with GalR3 antag | 1,600 tested, 10% active | activation, % at 3 µM | HEK293-CNG parental cells, cAMP membrane potential fluorescence; normalised: DMSO wells 0%, forskolin wells 100%; in the data active = activation above about 1.3%
Starred values were filed as active, the others as inactive; nt = no result shown. Hits are enriched below; roughly 4.2% of the tested compounds scored in any of these assays.

SMILES	TAAR1 antag	GalR3 antag	OX1R antag-1	TAAR1 ag	CHO parental Ca	OX1R antag-2	GalR3 antag conf	HEK-CNG parental
Cn1cc(SCC(=O)NCc2ccc(F)cc2)c2ccccc21	-3	-6	-22	3	-22	5	nt	nt
CCOc1ccc(C2C(C(=O)c3ccc(C)o3)=C(O)C(=O)N2c2nc(C)c(C(=O)OC)s2)cc1 (stereo not drawn)	-40	13*	-29	5	-5	-11	15*	0
Cc1c(C(=O)OCC(C)C)[nH]c2c1C(=O)CC(c1ccco1)C2 (stereo not drawn)	-20	17*	-25	-1	-8	1	3	2.5*
Cn1c(CNc2ccc(Br)cc2)nc2ccccc21	1	-11	-17	2	-9	8	nt	nt
O=C(COc1ccc(C(=O)c2ccccc2)cc1)Nc1cccnc1	28	97*	8	5	52*	18	108*	0
CCOc1ccc(CN(C(=O)c2cc(=O)c3cc(C)cc(C)c3o2)C2CCS(=O)(=O)C2)cc1 (stereo not drawn)	-5	17*	-28	5	-19	28	2	0
O=C(NCCN1CCOCC1)c1cc([N+](=O)[O-])ccc1Cl	3	-9	-13	0	-5	23	nt	nt
CCN1CCSc2ccc(C(=O)NCc3cc(Br)ccc3OC)cc21	-19	nt	-27	1	-2	25	nt	nt
N=c1c(C(=O)NCC2CCCO2)cc2c(=O)n3ccccc3nc2n1Cc1ccc(Cl)cc1 (stereo not drawn)	-29	0	-12	0	-3	39	nt	nt
CN(Cc1ccc(OC(F)F)cc1)C(=O)c1cccc(S(=O)(=O)N2CCN(Cc3ccccc3)CC2)c1	49*	22*	nt	5	nt	nt	88*	-1
CCC(C(=O)NC1CCCCCC1)c1ccccc1 (stereo not drawn)	-38	-5	-21	3	-7	13	nt	nt
CC(C)CC[n+]1ccccc1/C=C/c1ccc(N(C)C)cc1	29	31*	29	19	61*	32	47*	16*
Cc1onc(-c2ccccc2Cl)c1C(=O)NNC(=O)c1cccc(F)c1	-19	13*	-9	4	-19	15	15*	0
Nc1ncnc2c1ncn2[C@@H]1O[C@H](CO)[C@@H](O)[C@H]1O	5	112*	-1	1	-2	16	-20	5.8*
O=S(=O)(c1ccc(Cl)cc1)N1CCCc2ccccc21	20	-8	-29	3	-22	18	nt	nt
O=C(Nc1cccnc1)c1cccc(S(=O)(=O)N2CCc3ccccc32)c1	12	-4	-29	10	-16	13	nt	nt
CC(C)n1nc(C(=O)OCC(=O)NCCc2ccc(S(N)(=O)=O)cc2)c2ccccc2c1=O	-43	-8	nt	9	nt	nt	nt	nt
CCn1nc(C(=O)Nc2ccc(S(=O)(=O)Nc3nccs3)cc2)c2ccccc2c1=O	-1	-4	-27	4	-16	12	nt	nt
O=C(C=C=Nc1ccccc1)C(=O)N=C=Cc1ccccc1	-15	18*	10	7	-6	17	10	0
CCCCCCn1c(NCC)nc2c1c(=O)n(C)c(=O)n2C	15	32*	22	9	14	53	77*	0
O=C(NCCN1CCOCC1)C1CCN(c2ncnc3c2sc2cccc(F)c23)CC1	5	15*	-7	1	2	10	2	0
O=C(N/N=C/c1cc(Br)ccc1O)C(=O)Nc1ccccc1OC(F)(F)C(F)F	39	15*	1	5	-9	31	57*	-2
